Compound activity (PubChem)
Rows were chosen to be rich in hits. Some 1.8% of all compounds tested hit in one or more screens of this group.
mABHD4 FP: ABHD4 inhibitors, primary screen, biochemical, fluorescence polarization, mouse | AID 720543, 2013 | inhibition, % at 8.92 µM | (Lyso)-N-acylphosphatidylethanolamine lipase (Mus musculus), Q8VD66 | purified mABHD4, FP-Rh probe fluorescence polarization | hit rate 0.54% among 370,000;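 active means inhibition exceeding the mean over every tested compound plus 3 SD, cut at about 30% in these data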;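 further: 0% = plate median of compound wells and 100% = S159A mutant with DMSO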
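Material: mouse ABHD4 enzyme, wild type; Benchmarks: S159A mutant high control, sample median low control; Buffer or medium: HEPES pH 7.0, NaCl, Pluronic buffer; Signal: fluorescence polarization; Read-out: percent inhibition of probe binding, normalized to plate controls; Timing: pre-incubation 45 min, probe exposure 60 min, at 25 °C; Dosing: 8.92 µM, single dose.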
SIAE inh: human SIAE inhibitors, primary screen, biochemical, fluorescence polarization, FP-Rh probe, 1536-well HTS; Sialate O-acetylesterase (Homo sapiens), Q9HAT2; SIAE FP-Rh probe binding; inhibition, % at 9.66 µM; hit rate 0.69% among 370,000;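 active means inhibition above a cutoff: mean of compounds within the control limits plus 3 SD of those, cut at about 17% in these data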;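 further: 0% = plate median of compound wells and 100% = probe without SIAE protein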
Tn6 DDE FP: inhibitors of Tn6 peptide binding to fibrin DD(E), primary screen, biochemical, fluorescence polarization, human fibrin, Tn6 probe. Fibrinogen beta chain (Homo sapiens), P02675. Fibrin DD(E) TRITC-Tn6 fluorescence polarization displacement. inhibition, % at 8.3 µM. hit rate 0.21% among 370,000;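 active means inhibition above a per-campaign cutoff: mean of compounds within control limits plus 3 SD, cut at about 15% in these data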;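 further: 0% = median of all compound wells on the plate and 100% = blocking peptide control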
Target sequence (P02675 whole entry, looked up): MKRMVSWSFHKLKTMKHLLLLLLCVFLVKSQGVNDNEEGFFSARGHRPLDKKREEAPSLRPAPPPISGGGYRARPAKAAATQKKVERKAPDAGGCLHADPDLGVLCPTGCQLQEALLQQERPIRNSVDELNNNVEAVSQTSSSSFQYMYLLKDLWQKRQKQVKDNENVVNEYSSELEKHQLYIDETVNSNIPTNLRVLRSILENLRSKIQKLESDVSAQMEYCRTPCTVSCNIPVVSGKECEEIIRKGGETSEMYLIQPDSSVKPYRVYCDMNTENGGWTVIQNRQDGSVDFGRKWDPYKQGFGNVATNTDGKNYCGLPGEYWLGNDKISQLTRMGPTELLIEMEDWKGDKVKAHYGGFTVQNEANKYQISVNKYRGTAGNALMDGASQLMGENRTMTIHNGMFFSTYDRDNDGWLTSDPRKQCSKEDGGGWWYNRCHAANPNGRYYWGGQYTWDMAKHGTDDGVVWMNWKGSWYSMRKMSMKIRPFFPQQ
HTRA1 inh: HTRA1 serine protease inhibitors, primary screen, biochemical, fluorescence polarization, HTS. recombinant HTRA1, FP-rhodamine activity-based probe. hit rate 0.5% among 340,000. Q92743. inhibition, % at 5.96 µM; in the data active means inhibition above about 36%;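 further: 0% = enzyme with DMSO and 100% = wells lacking enzyme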
Tn7 DDE FP: inhibitors of Tn7 peptide binding to fibrin DD(E), primary screen, biochemical, fluorescence polarization, human fibrin, Tn7 probe; inhibition, % at 8.3 µM; Fibrinogen beta chain (Homo sapiens), P02675; FP displacement of FITC-Tn7 peptide from fibrin DD(E); 0% = median of compound wells per plate; AID 720508, 2013; hit rate 0.13% among 370,000;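 active means inhibition above the mean of compounds falling within the control limits plus 3 SD of them, cut at about 14% in these data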;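 further: 0% = plate median of compound wells and 100% = 10 µM Aha-Tn7 peptide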
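Measure: % inhibition scaled between sample-field median and high-control FP; Test system: human fibrin DD(E); Quantity: 2 µM final DD(E) protein; Doses: one dose, 8.3 µM nominal; Schedule: compound with protein 10 min, then 3 h after probe, room temperature; Detection: fluorescence polarization; Medium: Tris buffer with calcium and detergent, pH 7.8.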
TCR-CD3 inh: inhibitors of human TCR-CD3 interaction, primary screen, biochemical, fluorescence, TAMRA-labeled TCR probe. inhibition, % at 9.4 µM. AID 651800, 2012. hit rate 0.37% among 360,000. T-cell receptor (TCR); in the data active means inhibition above about 19%;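 further: recombinant mutant TCR 2C K166C tagged with TAMRA read by polarization; 0% = receptor in buffer alone and 100% = receptor with positive control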
HTRA1 conf: HTRA1 protease inhibitors, retest, confirmation, biochemical, fluorescence polarization. hit rate 66% among 1,600. inhibition, % at 5.96 µM. shares compounds with HTRA1 inh. recombinant HTRA1, FP-rhodamine activity-based probe. AID 540248, 2011;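 active means mean inhibition over three repeats above a set limit taken from the earlier primary screen, cut at about 37% in these data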;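 further: 0% = HTRA1 with DMSO and 100% = wells lacking HTRA1; inhibitors block probe binding so polarization drops and inhibition rises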
An asterisk follows results filed as active; . = not tested or not shown.

SMILES	mABHD4 FP	SIAE inh	Tn6 DDE FP	HTRA1 inh	Tn7 DDE FP	TCR-CD3 inh	HTRA1 conf
Oc1c(Cl)cc(Cl)c2cccnc12	11.1	22.6*	5.2	48.2*	-3.7	-3.1	56.0*
CCC(C)NC(=O)CCS(=O)(=O)c1ccc(Br)s1 (configuration not stated)	-3.9	5.2	-6.9	-6.2	-0.5	-5.1	.
COc1ccc(NS(=O)(=O)c2ccc(C)c(C(=O)NNC(=O)c3ccccc3O)c2)cc1	-16.1	4.8	-7.5	13.8	2.9	5.4	.
COC(=O)[C@H](C(C)C)N1Cc2nnn(CC3CCCCC3)c2-c2cc(F)ccc2S1(=O)=O	3.1	-1.9	6.1	.	-13.5	.	.
Oc1ccc(N=Nc2ccccc2C(F)(F)F)c2cccnc12	7.3	1.7	-0.4	53.5*	9.2	-3.5	74.7*
Brc1ccc(-c2csc3[n+]2CCCCC3)cc1	3.0	-2.5	3.6	2.2	1.4	-6.1	.
COc1ccc(OCC(=O)Nc2cc(S(=O)(=O)N3CCCCC3)ccc2OC)cc1	-0.1	-2.5	3.7	3.0	-0.5	-6.0	.
Cc1ccc(N=Cc2ccc[nH]2)c(O)c1	7.9	-4.2	4.0	44.1*	-1.4	-12.0	21.2
O=C(Nc1ccc2c(c1)Cc1ccccc1-2)NC1CCCCN(Cc2cccc(Cl)c2)C1=O (configuration not stated)	-6.3	3.7	-2.8	.	-6.2	.	.
O=C(c1ccc(-c2cc(O)c3ncccc3c2)cc1)N1CCNCC1	5.4	-1.0	7.1	62.5*	-2.1	-7.1	49.5*
CC(=O)Nc1ccc(N2CCN(c3ccc(F)cc3)CC2)cc1	-4.4	-2.9	0.8	3.4	2.0	2.1	.
Cc1ccc2c(Cl)cc(Cl)c(O)c2n1	5.2	11.2	0.2	39.8*	5.0	-4.4	46.9*
CC(=NNC(=O)CSc1nnc(-c2ccc(C(C)(C)C)cc2)n1-c1ccccc1)c1cccc2ccccc12	-2.3	-12.0	-7.9	.	2.5	.	.
CCCCC(CC)CN=C(N)NC(N)=NCCCCCCN=C(N)NC(N)=NCC(CC)CCCC (configuration not stated)	.	.	.	55.4*	.	.	93.2*
Cc1ccccc1N=Cc1cccc(O)c1O	.	.	.	49.3*	.	.	31.9
Oc1cc2ccccc2cc1-c1n[nH]c(=S)o1	23.1	-3.7	2.9	48.2*	-3.0	1.6	49.0*
Cn1c(/C=N/Nc2nc3ccccc3[nH]2)nc2ccccc21	26.7	-3.8	-29.0	36.5*	4.7	-9.0	44.3*
CCOC(=O)c1c(C)oc2c1c(C=NCc1ccccn1)c(O)c1ccccc12	34.3*	17.9*	4.9	43.5*	-2.1	1.5	60.4*
COC(=O)c1ccc(CC(=O)c2ccc(O)cc2O)o1	.	.	.	1.1	.	.	.
O=C(NC(=S)NNC(=O)c1cc2ccccc2cc1O)c1ccco1	14.9	-0.3	-3.5	45.4*	-5.1	7.5	35.0
CC(C)C(NC(=O)[C@H](Cc1ccc(O)cc1)NC(=O)OC(C)(C)C)P(=O)(O)OC(Cc1ccccc1)C(=O)O (some centres not stated)	-3.6	0.3	-9.5	.	5.2	.	.
Cc1ccc(N=Nc2ccc(O)c3ncccc23)cc1C	5.6	7.2	0.4	38.8*	1.6	-1.5	82.2*
CCOC(=O)N1CCN(S(=O)(=O)c2ccc(C(=O)Nc3sc4c(c3C(=O)OC)CCN(C)C4)cc2)CC1	1.8	-4.6	-4.7	52.7*	-8.6	-3.2	49.0*
COc1ccccc1N1CCN(CC(=O)c2c[nH]c3ccccc23)CC1	-3.4	5.2	-5.7	-3.4	2.9	2.4	.
